Key:
[1] = biological target: T1, Tyrosine-protein phosphatase non-receptor type 1 (Homo sapiens, UniProt P18031); assay: Inhibition of PTP1B
T1 sequence (P18031 whole entry): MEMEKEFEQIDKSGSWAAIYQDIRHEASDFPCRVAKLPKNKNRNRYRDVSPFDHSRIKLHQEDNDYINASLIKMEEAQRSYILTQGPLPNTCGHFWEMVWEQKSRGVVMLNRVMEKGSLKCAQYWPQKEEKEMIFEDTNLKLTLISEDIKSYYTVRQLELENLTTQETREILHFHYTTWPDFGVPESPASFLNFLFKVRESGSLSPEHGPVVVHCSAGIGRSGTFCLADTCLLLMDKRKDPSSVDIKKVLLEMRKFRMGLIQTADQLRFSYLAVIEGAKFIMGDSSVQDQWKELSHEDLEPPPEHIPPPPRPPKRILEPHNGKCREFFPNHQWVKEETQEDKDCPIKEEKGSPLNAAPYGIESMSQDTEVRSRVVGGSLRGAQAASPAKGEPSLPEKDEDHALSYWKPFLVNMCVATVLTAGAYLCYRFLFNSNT
Outline: (§1)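 Fluorometric DiFMUP hydrolysis at 30 C in 50 mM Bis-Tris pH 6.0 (ionic strength 50 mM with NaCl), 1 mM DTT, 5% DMSO, 1% PEG8000. DiFMUP fixed at each PTP's Km. Initial rates read at ex 360/em 460 nm across several compound concentrations. No-enzyme control used to correct for nonenzymatic hydrolysis. HePTP was recombinant in-house; PTP1B, Shp1, CD45 and LAR were commercial recombinant enzymes.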

[2] = biological target: T2, Receptor-type tyrosine-protein phosphatase C (Homo sapiens, UniProt P08575); assay: Inhibition of CD45; outline: as §1
T2 sequence (P08575 whole entry): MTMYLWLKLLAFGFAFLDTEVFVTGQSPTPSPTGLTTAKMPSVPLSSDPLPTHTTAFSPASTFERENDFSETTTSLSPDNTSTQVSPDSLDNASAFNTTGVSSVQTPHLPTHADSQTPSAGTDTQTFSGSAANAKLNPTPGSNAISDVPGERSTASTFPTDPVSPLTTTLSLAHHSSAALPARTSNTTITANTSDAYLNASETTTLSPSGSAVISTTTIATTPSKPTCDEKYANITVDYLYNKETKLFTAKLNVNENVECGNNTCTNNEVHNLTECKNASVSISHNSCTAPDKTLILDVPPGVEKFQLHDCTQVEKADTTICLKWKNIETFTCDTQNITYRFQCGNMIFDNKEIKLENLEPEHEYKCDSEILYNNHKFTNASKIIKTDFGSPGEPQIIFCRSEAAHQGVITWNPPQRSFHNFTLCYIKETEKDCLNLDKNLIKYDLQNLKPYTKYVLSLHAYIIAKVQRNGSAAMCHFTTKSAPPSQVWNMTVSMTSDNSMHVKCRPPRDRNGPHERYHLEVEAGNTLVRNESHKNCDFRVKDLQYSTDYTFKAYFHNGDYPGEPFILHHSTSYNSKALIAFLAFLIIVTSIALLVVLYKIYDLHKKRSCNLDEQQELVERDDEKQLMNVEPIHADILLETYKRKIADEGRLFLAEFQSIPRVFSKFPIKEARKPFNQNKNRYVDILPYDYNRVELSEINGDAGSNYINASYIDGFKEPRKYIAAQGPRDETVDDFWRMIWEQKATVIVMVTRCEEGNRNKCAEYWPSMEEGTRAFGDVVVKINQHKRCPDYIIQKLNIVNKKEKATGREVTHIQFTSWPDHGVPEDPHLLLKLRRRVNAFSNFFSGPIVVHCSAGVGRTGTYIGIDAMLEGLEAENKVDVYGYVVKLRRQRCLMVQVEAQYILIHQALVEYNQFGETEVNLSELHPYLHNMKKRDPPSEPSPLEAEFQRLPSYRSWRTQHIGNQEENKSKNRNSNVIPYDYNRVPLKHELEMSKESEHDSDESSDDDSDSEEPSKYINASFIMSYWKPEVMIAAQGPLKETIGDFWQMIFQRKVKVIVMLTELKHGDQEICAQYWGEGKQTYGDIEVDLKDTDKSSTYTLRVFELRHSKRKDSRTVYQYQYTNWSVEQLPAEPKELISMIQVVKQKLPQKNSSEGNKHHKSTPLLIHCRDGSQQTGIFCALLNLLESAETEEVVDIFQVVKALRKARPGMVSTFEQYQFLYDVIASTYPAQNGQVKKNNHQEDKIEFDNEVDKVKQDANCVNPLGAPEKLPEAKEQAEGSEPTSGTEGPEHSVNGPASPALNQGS

[3] = biological target: T3, Tyrosine-protein phosphatase non-receptor type 7 (Homo sapiens, UniProt P35236); assay: Inhibition of HePTP; outline: as §1
T3 sequence (P35236 whole entry): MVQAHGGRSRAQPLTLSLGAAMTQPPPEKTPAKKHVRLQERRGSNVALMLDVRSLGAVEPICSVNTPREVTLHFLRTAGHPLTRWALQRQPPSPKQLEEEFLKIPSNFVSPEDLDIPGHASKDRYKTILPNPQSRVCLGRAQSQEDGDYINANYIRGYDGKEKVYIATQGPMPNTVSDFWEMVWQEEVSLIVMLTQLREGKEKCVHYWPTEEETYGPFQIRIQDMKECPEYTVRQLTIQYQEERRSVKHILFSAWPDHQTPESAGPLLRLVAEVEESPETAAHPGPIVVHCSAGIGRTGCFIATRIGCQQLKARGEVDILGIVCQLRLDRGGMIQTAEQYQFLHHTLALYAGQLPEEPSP

[4] = biological target: Receptor-type tyrosine-protein phosphatase F (Homo sapiens, UniProt P10586); assay: Inhibition of LAR; outline: as §1
Receptor-type tyrosine-protein phosphatase F, sequence (P10586 whole entry): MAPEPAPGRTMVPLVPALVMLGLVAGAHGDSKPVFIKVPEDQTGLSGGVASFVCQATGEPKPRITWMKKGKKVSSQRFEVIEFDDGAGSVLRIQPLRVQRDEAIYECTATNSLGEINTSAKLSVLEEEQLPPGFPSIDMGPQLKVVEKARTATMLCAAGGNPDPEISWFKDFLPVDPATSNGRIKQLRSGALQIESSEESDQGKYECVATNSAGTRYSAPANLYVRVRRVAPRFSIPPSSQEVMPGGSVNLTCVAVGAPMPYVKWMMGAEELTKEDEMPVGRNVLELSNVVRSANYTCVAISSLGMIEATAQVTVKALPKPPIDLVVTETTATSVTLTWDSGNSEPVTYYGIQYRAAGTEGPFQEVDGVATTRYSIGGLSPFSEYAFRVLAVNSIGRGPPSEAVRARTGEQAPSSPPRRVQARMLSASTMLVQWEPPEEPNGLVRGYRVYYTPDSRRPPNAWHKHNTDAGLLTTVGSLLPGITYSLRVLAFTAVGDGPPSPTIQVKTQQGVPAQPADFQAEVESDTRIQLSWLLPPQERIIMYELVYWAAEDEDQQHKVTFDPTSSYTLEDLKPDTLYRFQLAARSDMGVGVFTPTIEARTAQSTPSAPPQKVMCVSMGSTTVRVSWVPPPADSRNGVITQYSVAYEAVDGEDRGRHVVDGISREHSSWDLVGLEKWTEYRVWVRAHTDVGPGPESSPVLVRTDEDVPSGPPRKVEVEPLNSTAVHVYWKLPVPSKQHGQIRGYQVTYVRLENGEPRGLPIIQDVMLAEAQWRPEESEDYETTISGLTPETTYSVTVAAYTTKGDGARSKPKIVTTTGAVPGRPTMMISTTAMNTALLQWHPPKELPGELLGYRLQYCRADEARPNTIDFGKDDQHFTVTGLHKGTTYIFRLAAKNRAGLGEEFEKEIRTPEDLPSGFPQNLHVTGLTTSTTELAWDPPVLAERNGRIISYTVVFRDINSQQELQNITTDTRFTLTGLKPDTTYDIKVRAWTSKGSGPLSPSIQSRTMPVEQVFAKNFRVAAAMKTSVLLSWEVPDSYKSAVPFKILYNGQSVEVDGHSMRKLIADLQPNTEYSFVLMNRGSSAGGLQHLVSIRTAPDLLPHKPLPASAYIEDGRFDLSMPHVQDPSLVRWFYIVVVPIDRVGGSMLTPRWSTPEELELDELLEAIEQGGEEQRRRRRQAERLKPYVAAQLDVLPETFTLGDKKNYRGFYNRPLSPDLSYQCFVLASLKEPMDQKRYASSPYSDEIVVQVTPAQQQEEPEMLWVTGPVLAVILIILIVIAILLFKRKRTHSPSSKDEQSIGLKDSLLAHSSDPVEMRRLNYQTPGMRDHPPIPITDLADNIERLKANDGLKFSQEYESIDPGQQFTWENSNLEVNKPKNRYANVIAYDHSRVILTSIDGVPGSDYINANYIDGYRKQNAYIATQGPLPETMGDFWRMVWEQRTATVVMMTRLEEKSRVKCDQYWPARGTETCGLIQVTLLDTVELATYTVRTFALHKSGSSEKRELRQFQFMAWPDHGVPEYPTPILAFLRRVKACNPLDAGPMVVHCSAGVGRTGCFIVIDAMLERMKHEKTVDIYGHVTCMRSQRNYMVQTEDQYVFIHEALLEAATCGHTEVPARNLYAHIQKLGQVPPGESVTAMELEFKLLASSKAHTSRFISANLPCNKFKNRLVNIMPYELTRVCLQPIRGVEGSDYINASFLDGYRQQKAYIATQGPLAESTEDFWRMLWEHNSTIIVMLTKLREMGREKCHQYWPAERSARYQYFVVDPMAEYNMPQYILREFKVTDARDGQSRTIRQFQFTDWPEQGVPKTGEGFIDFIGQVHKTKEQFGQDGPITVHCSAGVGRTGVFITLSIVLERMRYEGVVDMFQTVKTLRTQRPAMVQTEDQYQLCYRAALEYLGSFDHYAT

SMILES	IC50 [1] [µM]	IC50 [2] [µM]	IC50 [3] [µM]	IC50 [4] [µM]
COc1ccc2nc(NC(=O)CCCn3cc(-c4c(-c5cccc(C)c5)oc5cc(O)c(C(=O)O)cc45)nn3)sc2c1	0.217	0.877	6.36	39.9
COc1ccc(-c2oc3cc(O)c(C(=O)O)cc3c2-c2cn(CCCC(=O)Nc3cccc4ccccc34)nn2)cc1	0.19	0.41	3.7	25.5
Cc1ccc(-c2oc3cc(O)c(C(=O)O)cc3c2-c2cn(CCCC(=O)Nc3cccc4ccccc34)nn2)cc1	0.214	0.681	4.07	36.1
Cc1ccc(-c2oc3cc(O)c(C(=O)O)cc3c2-c2cn(CCCC(=O)Nc3ccc(Cl)c4ccccc34)nn2)cc1	0.205	1.05	3.69	23.7
COC(=O)c1cc2c(-c3cn(CCCC(=O)Nc4ccc(Cl)c5ccccc45)nn3)c(-c3ccccc3)oc2cc1O	11.5	16.2	32	44.4

From ChEMBL document CHEMBL1649423, “Inhibition of lymphoid tyrosine phosphatase by benzofuran salicylic acids” (J Med Chem, 2011)
